Assay results taken from ChEMBL document CHEMBL1144777, “An endophytic fungus from Hypericum perforatum that produces hypericin” (J Nat Prod, 2008).
Calls of active or inactive are those of the source.

Legend:
Aspergillus niger = assay: Antimicrobial activity against Aspergillus niger DSM 1988 by disk diffusion method; type: functional, organism-based
How it was run: (§1)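 Samples were fungal products from potato dextrose broth cultures, tested alongside authentic standards. Organic extracts of mycelia and broth were dried by rotary evaporation at 30 °C and redissolved in 1 mL HPLC-grade methanol.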

Staphylococcus aureus = assay: Antimicrobial activity against Staphylococcus aureus ssp. Aureus DSM 799 by disk diffusion method; type: functional; how it was run: as §1
Escherichia coli = assay: Antimicrobial activity against Escherichia coli DSM 682 by disk diffusion method; type: functional, organism-based; how it was run: as §1
Candida albicans = assay: Antimicrobial activity against Candida albicans DSM 1386 by disk diffusion method; type: functional, organism-based; how it was run: as §1
[1] = test system: Klebsiella pneumoniae subsp. pneumoniae; assay: Antimicrobial activity against Klebsiella pneumoniae ssp. ozaenae DSM 681 by disk diffusion method; type: functional, organism-based; how it was run: as §1
[2] = test system: Salmonella enterica subsp. enterica; assay: Antimicrobial activity against Salmonella enterica ssp. enterica DSM 9898 by disk diffusion method; type: functional, organism-based; how it was run: as §1
Pseudomonas aeruginosa = assay: Antimicrobial activity against Pseudomonas aeruginosa DSM 1128 by disk diffusion method; type: functional, organism-based; how it was run: as §1

Measured: Activity

Cc1cc(O)c2c(=O)c3c(O)cc(O)c4c5c(O)cc(O)c6c(=O)c7c(O)cc(C)c8c1c2c(c34)c(c78)c65
active: all assays above

Cc1cc(O)c2c(c1)C(=O)c1cc(O)cc(O)c1C2=O
active: all assays above
